Assay results as given in ChEMBL document CHEMBL2069274, “Novel 3-nitro-1H-1,2,4-triazole-based amides and sulfonamides as potential antitrypanosomal agents” (J Med Chem, 2012).
Calls of active or inactive are those of the source. No cut-off for these calls is given here.

What was measured:
[1] = system: Trypanosoma brucei brucei; assay: Antitrypanosomal activity against bloodstream form of Trypanosoma brucei brucei Lister 427 clone 221a overexpressing tet-inducible NTR in presence of tetracycline after 3 days; details: 72 h
[2] = system: Trypanosoma brucei brucei; assay: Antitrypanosomal activity against bloodstream form of Trypanosoma brucei brucei Lister 427 clone 221a; type: functional, organism-based
Procedure, shortened: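 Bloodstream-form parasites seeded at 1 × 10^3 per ml in growth medium with a range of compound concentrations; where required, TbNTR expression induced with tetracycline (1 μg/mL). Incubation 3 days at 37 °C, then Alamar blue added for a further 16 h. Cell density read and IC50 determined.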

[3] = system: Trypanosoma brucei rhodesiense; assay: Antitrypanosomal activity against Trypanosoma brucei rhodesiense STIB 900 trypomastigotes; type: functional, organism-based
Procedure, shortened: (§1)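 96-well format screens: bloodstream-form T. b. rhodesiense trypomastigotes, T. cruzi amastigotes within infected L6 rat skeletal myoblasts, axenically grown L. donovani amastigotes, and uninfected L6 cells for cytotoxicity. IC50 (μM) obtained by linear regression from sigmoidal dose–inhibition curves.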

Trypanosoma cruzi [4] = assay: Antitrypanosomal activity against Trypanosoma cruzi Tulahuen C4 amastigotes; type: functional, organism-based
Procedure, shortened: as §1

Leishmania donovani = assay: Antileishmanial activity against Leishmania donovani MHOM-ET67/L82 amastigotes; type: functional, organism-based
Procedure, shortened: as §1

[5] = target: Trypanothione reductase (Trypanosoma brucei brucei) (UniProt P39051); assay: Inhibition of Trypanosoma brucei brucei trypanothione reductase at <100 uM
Sequence of Trypanothione reductase (Trypanosoma brucei brucei) (P39051 whole entry, looked up): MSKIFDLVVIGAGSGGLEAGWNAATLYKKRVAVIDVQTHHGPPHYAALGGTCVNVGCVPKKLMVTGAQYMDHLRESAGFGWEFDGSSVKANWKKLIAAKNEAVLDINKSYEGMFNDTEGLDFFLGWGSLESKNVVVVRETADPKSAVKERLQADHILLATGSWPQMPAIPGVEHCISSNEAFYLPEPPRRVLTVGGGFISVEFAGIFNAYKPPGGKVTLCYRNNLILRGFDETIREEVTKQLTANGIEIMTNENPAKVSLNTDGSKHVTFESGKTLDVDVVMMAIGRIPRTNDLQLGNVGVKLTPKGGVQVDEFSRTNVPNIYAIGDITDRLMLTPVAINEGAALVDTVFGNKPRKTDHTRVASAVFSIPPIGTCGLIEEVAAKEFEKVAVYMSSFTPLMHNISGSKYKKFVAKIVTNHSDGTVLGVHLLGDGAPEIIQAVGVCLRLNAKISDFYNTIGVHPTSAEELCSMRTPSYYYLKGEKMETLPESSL

[6] = Selectivity index, ratio of IC50 for rat L6 cells to IC50 for Trypanosoma brucei rhodesiense STIB900 trypomastigotes
[7] = system: Trypanosoma brucei brucei; assay: Antitrypanosomal activity against bloodstream form of Trypanosoma brucei brucei Lister 427 clone 221a overexpressing tet-inducible NTR in absence of tetracycline after 3 days; details: 72 h
L6 = assay: Cytotoxicity against rat L6 cells; type: cell-based
Procedure, shortened: as §1

Trypanosoma cruzi [8] = assay: Ratio of benznidazole IC50 to compound IC50 for Trypanosoma cruzi Tulahuen C4 amastigotes; type: functional
[9] = system: Trypanosoma brucei brucei; assay: Selectivity ratio of IC50 for Trypanosoma brucei brucei Lister 427 clone 221a overexpressing tet-inducible NTR in absence of tetracycline to IC50 for Trypanosoma brucei brucei overexpressing tet-inducible NTR in presence of tetracyclin
[10] = system: Trypanosoma brucei brucei; assay: Activity of Trypanosoma brucei brucei recombinant Type I nitroreductase assessed as oxidised NADH level by spectrophotometric analysis
Procedure, shortened: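 His-tagged recombinant TbNTR, purified, assayed spectrophotometrically at 340 nm with nitrotriazole substrate (100 μM) and NADH (100 μM); activity expressed as nmol NADH oxidized min−1 mg−1 enzyme.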

[11] = Selectivity index, ratio of IC50 for rat L6 cells to IC50 for Trypanosoma cruzi Tulahuen C4 amastigotes
[12] = Selectivity index, ratio of IC50 for rat L6 cells to IC50 for Leishmania donovani MHOM-ET67/L82 amastigotes

Row | SMILES | IC50 [1] | IC50 [2] | IC50 [3] | IC50 (Trypanosoma cruzi [4]) | IC50 (Leishmania donovani) | inhibition [5] | selectivity ratio [6] | IC50 [7] | IC50 (L6) | Ratio IC50 (Trypanosoma cruzi [8]) | Ratio IC50 [9] | Activity [10] | selectivity ratio [11] | selectivity ratio [12]
1 | O=[N+]([O-])c1ncn(CCCNS(=O)(=O)c2ccc(C(F)(F)F)cc2)n1 | 0.25 µM | 3.4 µM | 0.504 µM | 0.359 µM | 13.1 µM | inactive | 467 | 7.83 µM | 235 µM | 4.4 | 31 | Active | 656 | 
2 | O=[N+]([O-])c1ncn(CCCNS(=O)(=O)c2ccc(Cl)s2)n1 | 0.23 µM | 2.3 µM | 1.99 µM | 0.438 µM | 33 µM |  | 122 | 4.34 µM | 244 µM | 3.6 | 19 |  | 556 | 7.4
3 | Cc1ccc2nc(NC(=O)Cn3cnc([N+](=O)[O-])n3)sc2c1 |  |  | 11.5 µM | 1.8 µM | 5.91 µM |  | 14.8 |  | 170 µM | 0.9 |  |  | 94.4 | 28.7
4 | O=C(Cn1cnc([N+](=O)[O-])n1)Nc1nc2cc(Cl)ccc2o1 |  |  | 34.4 µM | 7.88 µM | 4.68 µM |  | < 1 |  | 26.3 µM | 0.2 |  |  | 3.3 | 5.6
5 | O=C(NCCCn1cnc([N+](=O)[O-])n1)c1ccc2ccccc2n1 |  | > 10 µM | 3.22 µM | 0.138 µM | 19.9 µM | inactive |  |  | 218 µM | 11.3 |  | Active | 1580 | 
6 | O=C(Cn1cnc([N+](=O)[O-])n1)Nc1nc2ccc(Cl)cc2s1 |  |  | 48.5 µM | 6.59 µM | 5.82 µM |  | 3.4 |  | 163 µM | 0.2 |  |  | 24.8 | 28
7 | O=C(NCCn1cnc([N+](=O)[O-])n1)c1ccc(C(F)(F)F)cc1 | 0.09 µM | 1.3 µM | 3.16 µM | 0.438 µM | 33.4 µM | inactive |  | 1.26 µM | > 274 µM | 3.6 | 14 | Active | > 625 | 
8 | O=[N+]([O-])c1ncn(CCCCNS(=O)(=O)c2ccc(OC(F)(F)F)cc2)n1 |  |  | 0.477 µM | 0.203 µM | 7.8 µM |  | 235 |  | 112 µM | 7.7 |  |  | 552 | 14.4
